Active and inactive are the calls of the source. The rule behind the calls is not given here.
Experiments:
[1] = biological target: RAC-alpha serine/threonine-protein kinase (Homo sapiens) (UniProt P31749); test: Inhibition of AKT phosphorylation in human GEO cells; format: cell-based
Mus musculus [2] = test: Increase in blood glucose level in CD-1 nu/nu mouse at 10 mg/kg, po upto 8 hrs; format: functional, organism-based; parameters: dose 10 mg/kg
Procedure, shortened: (§1)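 Blood glucose measured in GEO xenograft mice after the last dose of a 14-day oral dosing study, over a time course to 24 h.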

Mus musculus [3] = test: Increase in blood glucose level in CD-1 nu/nu mouse at 10 mg/kg, po after 24 hrs; format: functional, organism-based; parameters: dose 10 mg/kg; procedure, shortened: as §1
Mus musculus [4] = test: Inhibition of human IGF1R phosphorylation in human GEO cells xenografted in CD-1 nu/nu mouse assessed as sustained inhibition measured 24 hrs post last dose at 20 mg/kg, po qd administered for 14 days

Chain of RAC-alpha serine/threonine-protein kinase (Homo sapiens) (P31749 whole entry): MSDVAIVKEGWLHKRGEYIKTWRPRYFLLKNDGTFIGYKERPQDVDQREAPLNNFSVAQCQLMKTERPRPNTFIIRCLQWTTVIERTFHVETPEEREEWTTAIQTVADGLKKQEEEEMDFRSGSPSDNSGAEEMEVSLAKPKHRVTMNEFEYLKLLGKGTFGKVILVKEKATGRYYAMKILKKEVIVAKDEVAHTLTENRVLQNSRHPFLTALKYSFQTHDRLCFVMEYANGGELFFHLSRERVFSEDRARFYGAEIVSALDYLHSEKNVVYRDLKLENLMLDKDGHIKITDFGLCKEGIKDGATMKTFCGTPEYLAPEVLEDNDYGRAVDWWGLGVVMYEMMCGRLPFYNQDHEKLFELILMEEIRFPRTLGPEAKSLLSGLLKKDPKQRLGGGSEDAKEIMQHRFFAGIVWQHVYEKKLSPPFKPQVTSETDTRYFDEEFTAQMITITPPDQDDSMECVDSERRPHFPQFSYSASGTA

- inhibition [1]: Active
Compound: C[C@]1(O)C[C@@H](c2nc(-c3ccc4ccc(-c5ccccc5)nc4c3F)c3c(N)ncnn32)C1
- Activity (Mus musculus [2]): Active
- Activity (Mus musculus [3]): inactive
- inhibition (Mus musculus [4]): Active

Source: ChEMBL document CHEMBL1687700, “Discovery of an Orally Efficacious Imidazo[5,1-f][1,2,4]triazine Dual Inhibitor of IGF-1R and IR” (ACS Med Chem Lett, 2010)
